Screening results deposited in PubChem BioAssay by several laboratories.
Rev-RRE block = HIV-1 Rev-RRE binding inhibitors, primary screen, biochemical, FRET, protein-RNA interaction; Rev peptide-RRE RNA binding; P05866; hit rate 0.79% among 97,000; inhibition, % at 8 µM;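 active means inhibition above the screen-wide mean plus 3 SD, cut at about 35% in these data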;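 further: 0% = median DMSO wells and 100% = median Neomycin B control wells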
Target sequence (P05866 whole entry, looked up): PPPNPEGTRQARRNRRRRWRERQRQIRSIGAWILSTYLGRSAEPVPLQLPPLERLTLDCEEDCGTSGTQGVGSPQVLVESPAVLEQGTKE
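Assay system: Labelled RRE RNA duplex and labelled Rev peptide | Times: 5 min preincubation and 15 min binding, 25 °C | Detection: FRET, ex 480 nm, em 540 and 671 nm | Evaluation: % inhibition of FRET ratio versus controls | Benchmarks: DMSO wells as 0% and neomycin B wells as 100% inhibition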
ERa SRC1 inh = ERα–SRC-1 coactivator interaction inhibitors, primary screen, biochemical, TR-FRET, ERα LBD, estradiol-bound | Estrogen receptor (Homo sapiens), P03372 | inhibition, % at 25.6 µM | hit rate 1.7% among 86,000 | TR-FRET ER-alpha LBD / SRC-1 peptide; in the data active means inhibition above about 50%;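 further: 0% = receptor plus peptide control and 100% = peptide only without receptor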
ERa SRC1 pot = enhancers of ERα–SRC-1 coactivator binding, primary screen, biochemical, TR-FRET, ERα LBD, low estradiol. TR-FRET ERalpha-LBD/SRC-Cy5 coactivator binding, 2 h; 100 = basal binding, no effect. hit rate 1.3% among 86,000. Estrogen receptor (Homo sapiens), P03372. coactivator binding (% of control), % at 25.6 µM; in the data active means activity above about 200%;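 further: binding measured in presence of low estradiol as agonist stimulus; 0% = peptide alone without receptor and 100% = receptor with peptide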
Smad3 FoxH1 inh = Smad3/FoxH1 peptide binding inhibitors, primary screen, biochemical, TR-FRET. TR-FRET Smad3/Dy647-FoxH1 peptide binding, europium anti-His. inhibition, % at 25 µM. hit rate 0.29% among 88,000. AID 630, 2007;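 active means compounds that reduce the energy-transfer binding signal between the protein and its labelled peptide by more than half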;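 further: 0% = Smad3 plus labelled peptide maximal FRET and 100% = peptide-only background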
Target sequence (P84022 whole entry, looked up): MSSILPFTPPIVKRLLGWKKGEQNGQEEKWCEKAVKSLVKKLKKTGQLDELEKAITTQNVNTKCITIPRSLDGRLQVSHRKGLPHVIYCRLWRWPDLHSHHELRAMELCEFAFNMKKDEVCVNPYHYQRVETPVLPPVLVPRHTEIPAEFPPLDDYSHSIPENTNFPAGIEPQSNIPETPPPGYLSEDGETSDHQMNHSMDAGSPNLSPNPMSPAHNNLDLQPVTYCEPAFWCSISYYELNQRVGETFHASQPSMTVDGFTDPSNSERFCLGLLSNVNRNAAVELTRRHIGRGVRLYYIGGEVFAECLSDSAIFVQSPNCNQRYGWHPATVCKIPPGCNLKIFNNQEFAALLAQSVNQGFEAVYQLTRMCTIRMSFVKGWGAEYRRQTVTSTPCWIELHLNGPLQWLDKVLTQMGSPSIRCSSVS
FAK blocker = FAK kinase inhibitors, primary screen, biochemical; Focal adhesion kinase 1 (Homo sapiens), Q05397; hit rate 0.84% among 97,000; biochemical FAK kinase activity assay; inhibition, %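 (tested at 7 µM)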; in the data active means inhibition above about 19%;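 further: 0% = DMSO and 100% = reference compound high control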
ERb coact inh = inhibitors of ERβ-SRC1 coactivator interaction, primary screen, biochemical, TR-FRET, ERβ LBD, SRC-1 peptide | Estrogen receptor beta (Homo sapiens), Q92731 | TR-FRET ER-beta LBD / SRC1-Cy5 peptide binding; receptor agonist-loaded with 1 µM estradiol | inhibition, % at 25.6 µM | hit rate 1.3% among 86,000 | AID 633, 2007;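 active means compounds whose percent inhibition of the receptor-coactivator binding signal exceeds about 50% in the single-dose screen, limit read from the data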;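 further: 0% = receptor plus peptide wells without compound and 100% = peptide-only wells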
* marks the source's active call; other numbers are inactive results; x = no result given; [ ] = another dose, or the depositor's remark. The list is not random: actives were taken first. Their share in the collection is about 4%.

SMILES | Rev-RRE block | ERa SRC1 inh | ERa SRC1 pot | Smad3 FoxH1 inh | FAK blocker | ERb coact inh
O=C(O)c1cc2c(cc1S(=O)(=O)O)[C@@H]1[C@@H]([C@H]3[C@H]2[C@]2(Cl)C(Cl)=C(Cl)[C@@]3(Cl)C2(Cl)Cl)[C@]2(Cl)C(Cl)=C(Cl)[C@@]1(Cl)C2(Cl)Cl | x | x | x | 31.8 | x | x
CCCC1=NN2C(=N)/C(=C\c3ccc(SCc4ccco4)o3)C(=O)N=C2S1 | 36.1* | 83.8*[fluorescence artefact?] | 60.8 | 10.4 | 10.6 | 69.5*
C=CCn1c(=O)c2ccccc2n2c(SCc3nnc(-c4ccccc4Br)o3)nnc12 | x | 51.6*[fluorescence artefact?] | 70.8 | -3.1 | x | 35.4
CSc1ccc(C2NC(=O)c3c(sc4c3CCN(C)C4)N2)cc1 (stereo not given) | 84.4* | -28.8 | 104.1 | -6.4 | 8.9 | -15.8
O=C1c2ccccc2C(=O)c2c1ccc(C(=O)O)c2-c1ccc2ccccc2c1 | x | x | x | 10.0 | x | x
Clc1ccc2c(c1)N(CCCN1CCCC13CCCCC3)c1ccccc1S2 | x | x | x | 0.5 | x | x
CCCCn1c(=NC(=O)c2cccnc2)c(C#N)cc2c(=O)n3cccc(C)c3nc21 | 48.9* | 3.2 | 78.2 | 8.4 | 2.0 | -2.5
NCCC1([N+](=O)[O-])CCNCC1 | x | x | x | 15.8 | x | x
CCOC(=O)N1CCN(c2cc(NCCC(=O)O)c3c4c(onc24)-c2ccccc2C3=O)CC1 | x | 9.7 | 51.0 | -7.7 | x | 65.0*[fluorescence artefact?]
C=CCn1c(SCC(=O)c2ccc(O)c(O)c2)nnc1-c1ccccc1OC | 3.8 | 9.6 | 94.0 | 6.4 | 5.3 | 48.1
C=CCOc1cccc(C2C(C(=O)c3ccc(C)o3)=C(O)C(=O)N2Cc2ccncc2)c1 (stereo not given) | 3.5 | -6.2 | 114.4 | 5.8 | -4.2 | 11.8
COc1ccc(NC(=O)c2ccco2)cc1NC(=O)c1ccc(Br)o1 | 3.9 | -4.2 | 104.0 | 1.1 | -7.6 | -0.6
CN1CCc2c(sc3c2C(=O)NC(c2cccs2)N3)C1 (stereo not given) | 67.2* | 28.5 | 47.2 | -2.9 | 6.4 | 20.7
Cc1ccc(OCc2nn3c(-c4n[nH]c5c4CCC5)nnc3s2)cc1 | x | 73.2*[fluorescence artefact?] | 34.6 | -15.3 | x | 54.2*
CCc1ccc2nc(SCC(=O)N3CC(=O)Nc4ccccc43)c(C#N)cc2c1 | 33.0 | 4.7 | 359.8* | 21.6 | 0.3 | -13.3
N#C/C(=C/c1ccc(N2CCCCCC2)o1)c1cccc(F)c1 | 104.7*[fluorescence artefact?] | -6.5 | 94.1 | 11.9 | 2.8 | 1.2
COc1ccc(C(=O)CSc2nc(N)nc(SC)c2C#N)cc1 | 17.7 | 21.1 | 480.3*[fluorescence artefact?] | 16.0 | -1.1 | 22.8
Cc1oc(-c2ccc(Cl)cc2)cc1-c1nn2c(-c3ccco3)nnc2s1 | x | 45.5 | 94.9 | -15.1 | x | 44.8
Nc1ccc2nc(-c3cccs3)[nH]c2c1 | 5.7 | 43.2 | 71.6 | 10.3 | 0.9 | 56.3*[fluorescence artefact?]
CCCCCNC(=O)C1CC=CCC1C(=O)O (stereo not given) | 4.2 | -1.7 | 272.6*[fluorescence artefact?] | 2.8 | 0.2 | -2.4
C/C(N)=C(/C#N)C(=O)CSc1nc2cc(Cl)ccc2s1 | 10.8 | x | x | x | 14.9 | x
CCOC(=O)CCC(=O)Nc1ccccc1C(N)=O | 6.6 | 52.5* | 129.2 | -0.1 | 4.9 | -3.1
COc1nnc(-c2ccc(C)c(S(=O)(=O)NCCO)c2)c2ccccc12 | 6.7 | 57.7* | 76.7 | 8.3 | 5.3 | 63.8*[fluorescence artefact?]
Cc1ccc(-c2nnc3ccc(SCC(=O)N4CCc5ccccc54)nn23)cc1 | 15.7 | 3.7 | 237.8*[fluorescence artefact?] | -79.7 | 1.4 | 15.6
O=C(Cn1c(O)c(/C=C2\C=Nc3ccccc32)sc1=O)Nc1ccc2c(c1)OCO2 | 14.5 | x | x | x | -5.1 | x
SMILES | Rev-RRE block | ERa SRC1 inh | ERa SRC1 pot | Smad3 FoxH1 inh | FAK blocker | ERb coact inh
CCc1nnc(NC(=O)c2ccc(-c3ccc(Cl)cc3)o2)s1 | -6.7 | 53.9*[fluorescence artefact?] | 273.7*[fluorescence artefact?] | -18.5 | 6.9 | 42.1
CCOC(=O)N1CCN(c2c(NCCc3ccccc3)c(=O)c2=O)CC1 | 5.7 | x | x | x | -5.3 | x
Cc1ccc2oc(-c3cccc(NC(=O)c4cc(-n5cnnc5)ccc4Cl)c3)nc2c1 | 1.1 | 26.4 | 245.1* | 6.9 | 10.5 | 36.3
CCOC(=O)c1[nH]c2ccc(Cl)cc2c1NC(=O)c1nonc1C | 13.6 | 13.6 | 221.4*[fluorescence artefact?] | -16.9 | 5.5 | 9.6
COc1ccc(C2=CC(c3ccc(C)cc3)n3nnnc3N2)cc1 (stereo not given) | 46.8* | -13.1 | 91.1 | -8.0 | 0.6 | 0.1
O=C(O)c1cc(=O)[nH]c(SCc2ccccc2)n1 | x | x | x | -5.1 | x | x
Cc1c(C(=O)OCc2ccccc2)[nH]c2c1C(=O)CC(c1ccco1)C2 (stereo not given) | x | 55.1* | 89.5 | 2.3 | x | 56.4*
C[N+](C)(C)CCN[N@+]1(C)CCCc2ccccc21 | x | x | x | 103.2* | x | x
CN(C)S(=O)(=O)N1CCN(CC(O)COc2ccc3cc(Br)ccc3c2)CC1 (stereo not given) | 7.1 | -0.1 | 119.2 | 7.9 | -0.4 | -6.0
O=S(=O)(N/N=C\c1c(F)cccc1Cl)c1ccc(Cl)cc1 | 4.2 | x | x | x | -4.4 | x
CCOC(=O)C1CCCN(C(=S)Nc2ccc(C)cc2C)C1 (stereo not given) | 2.2 | x | x | x | -0.7 | x
COc1ccccc1/C=c1\sc2nc(-c3ccco3)nn2c1=O | -2.5 | 74.2* | 106.8 | 6.6 | 7.5 | 67.5*[fluorescence artefact?]
CCc1cc(=O)oc2cc(OCC(N)=O)c(Cl)cc12 | 12.4 | 1.1 | 112.7 | -7.2 | 0.0 | -0.2
Cc1ccc2nc(-c3ccc(NC(=O)c4ccc(N)cc4)c(S(=O)(=O)O)c3)sc2c1 | x | x | x | 14.7 | x | x
CC1(C)N=C(N)N=C(N)N1c1cccc(OCc2cccc(N)c2)c1 | x | x | x | 11.4 | x | x
O=C(COC(=O)CC1CCCC1)Nc1cc2c(cc1Cl)C(=O)c1ccccc1C2=O | 9.2 | 51.9* | 62.5 | 12.5 | 3.9 | 46.4
Fc1ccc(-c2nnc(-n3nnc4ccccc43)c3ccccc23)cc1 | 2.1 | 57.8* | 156.5 | -1.9 | 2.0 | 47.3
CN(CC1CCCO1)S(=O)(=O)c1ccc(C(=O)Nc2nc3cc4c(cc3s2)OCO4)cc1 (stereo not given) | -9.9 | 63.1*[fluorescence artefact?] | 85.6 | 3.6 | 0.6 | 18.8
N#C/C(=C\c1ccc(N2CCOCC2)o1)c1ccccc1 | 78.3* | x | x | x | 4.9 | x
Cc1ccc(C2C(C(=O)c3ccco3)=C(O)C(=O)N2c2nnc(C)s2)cc1 (stereo not given) | 48.4* | 32.9 | 59.3 | -2.0 | 0.6 | -4.9
CC(C)c1ccc(C2C(C#N)=C(N)N3C(=C2C#N)Sc2ccccc23)cc1 (stereo not given) | 55.7* | -5.7 | 67.7 | -19.2 | 3.0 | 9.1
CCN(C(=O)CSc1nnc(NC2CCCCC2)s1)C1CCS(=O)(=O)C1 (stereo not given) | 0.2 | x | x | x | 1.8 | x
CCCCCC(/C=N/Nc1ccc(S(=O)(=O)N2CCOCC2)cc1[N+](=O)[O-])=C\c1ccccc1 | 10.6 | x | x | x | -0.3 | x
O=C(O)c1[nH]c2c([N+](=O)[O-])cc([N+](=O)[O-])cc2c1C(=O)O | x | x | x | 19.4 | x | x
Cc1ccc(-[n+]2cc(=O)o[nH]2)cc1 | x | x | x | -3.4 | x | x
Cc1ccc(C(=O)ONc2ccc(N=O)cc2)cc1 | 9.3 | x | x | x | -1.7 | x
Cn1c(=O)c(C(=O)Nc2ccccn2)c(O)c2ccccc21 | 2.6 | -4.6 | 285.6*[fluorescence artefact?] | 24.1 | 4.0 | 10.5
O/C(=C\Sc1nnc(Cc2ccccc2)o1)c1ccc(F)cc1 | 9.1 | x | x | x | 0.7 | x
N#Cc1ccccc1Cn1c(=O)n(CCC(=O)NCc2ccco2)c(=O)c2ccccc21 | x | -8.8 | 127.6 | 7.7 | x | -3.5
